Results reported in ChEMBL document CHEMBL1124871, “Synthesis and antiviral activity of some acyclic and C-acyclic pyrrolo[2,3-d]pyrimidine nucleoside analogues” (J Med Chem, 1990).

What was measured:
[1] = test system: Human immunodeficiency virus; assay: Inhibitory activity against HIV in Alex cells; format: functional, organism-based; settings: Human immunodeficiency virus 1, Alex
Method in brief: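 Alex cells preinfected with HIV for 3 h at 37 °C; compounds added in 3- or 5-fold dilutions (four for screening, eight for confirmation). Incubated 8 days at 37 °C in CO2, medium/sample changed on day 4. Reverse transcriptase measured on day 8. Uninfected cells exposed to the same dilutions for cytotoxicity. IC50 recorded.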

[2] = Therapeutic ratio at 400 uM toxicity to Alex cells.; format: cell-based; settings: human
Human alphaherpesvirus 2 = assay: Inhibitory activity against herpes simplex virus; format: functional, organism-based
Method in brief: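 One-day-old confluent HEp-2 monolayers preinfected 1.5 h at 37 °C with HSV-2 (G and Lovelace strains); 3-fold dilutions over seven points, 72 h at 37 °C. Virus presence and toxicity scored visually by CPE. Uninfected cells with compound served as cytotoxicity control; virus inoculum checked by back-titration. IC50 recorded.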

CSc1c(C#N)c2c(N)ncnc2n1CC(O)CCO (centres undefined)
IC50 [1]: 100 µM

CSc1c(C#N)c2c(N)ncnc2n1COCCO
IC50 [1]: > 200 µM

NC(=O)c1cn(CC(O)CO)c2ncnc(N)c12 (centres undefined)
IC50 [1]: > 200 µM

N#Cc1cn(COC(CO)CO)c2nc(N)nc(O)c12
selectivity ratio [2]: 133 | IC50 [1]: 3 µM

NC(=O)c1cn(CC(O)CCO)c2nc(N)nc(O)c12 (centres undefined)
IC50 [1]: > 200 µM

CSc1c(C(N)=O)c2c(O)nc(N)nc2n1CC(O)CCO (centres undefined)
IC50 [1]: > 200 µM

N#Cc1cn(CC(O)CO)c2ncnc(N)c12 (centres undefined)
IC50 [1]: 197 µM

N#Cc1cn(CC(O)CCO)c2ncnc(N)c12 (centres undefined)
IC50 [1]: > 200 µM

N#Cc1cn(CC(O)CO)c2nc(N)nc(O)c12 (centres undefined)
IC50 [1]: > 200 µM

NC(=O)c1cn(COCCO)c2nc(N)nc(O)c12
IC50 [1]: > 200 µM

NC(=O)c1cn(COC(CO)CO)c2ncnc(N)c12
IC50 [1]: > 200 µM

NC(=O)c1cn(CC(O)CCO)c2ncnc(N)c12 (centres undefined)
IC50 [1]: > 200 µM

CSc1c(C(N)=O)c2c(N)ncnc2n1CC(O)CCO (centres undefined)
IC50 [1]: > 200 µM

NC(=O)c1cn(COC(CO)CO)c2nc(N)nc(O)c12
IC50 [1]: > 200 µM

N#Cc1cn(CC(O)CCO)c2nc(N)nc(O)c12 (centres undefined)
IC50 [1]: > 200 µM

N#Cc1cn(COCCO)c2ncnc(N)c12
IC50 [1]: 46 µM

CSc1c(C(N)=O)c2c(O)nc(N)nc2n1CC(O)CO (centres undefined)
IC50 [1]: > 200 µM

CSc1c(C#N)c2c(O)nc(N)nc2n1COCCO
IC50 [1]: > 200 µM

NC(=O)c1cn(CC(O)CO)c2nc(N)nc(O)c12 (centres undefined)
IC50 [1]: > 200 µM

NC(=O)c1cn(COCCO)c2ncnc(N)c12
IC50 [1]: > 200 µM

N#Cc1cn(COCCO)c2nc(N)nc(O)c12
IC50 [1]: > 200 µM

CSc1c(C#N)c2c(N)ncnc2n1CC(O)CO (centres undefined)
IC50 [1]: > 200 µM

Nc1nc2c(ncn2COC(CO)CO)c(=O)[nH]1 [GANCICLOVIR]
IC50 (Human alphaherpesvirus 2): 32 µM

CSc1c(C(N)=O)c2c(N)ncnc2n1COC(CO)CO
IC50 [1]: > 200 µM

CSc1c(C#N)c2c(N)ncnc2n1COC(CO)CO
selectivity ratio at 400 µM [2]: 40 | IC50 [1]: 20 µM

CSc1c(C#N)c2c(O)nc(N)nc2n1CC(O)CCO (centres undefined)
IC50 [1]: > 200 µM

CSc1c(C#N)c2c(O)nc(N)nc2n1COC(CO)CO
IC50 [1]: > 200 µM

CSc1c(C#N)c2c(O)nc(N)nc2n1CC(O)CO (centres undefined)
IC50 [1]: > 200 µM

CSc1c(C(N)=O)c2c(N)ncnc2n1COCCO
IC50 [1]: > 200 µM

CSc1c(C(N)=O)c2c(N)ncnc2n1CC(O)CO (centres undefined)
IC50 [1]: > 200 µM

Cc1cn([C@H]2C[C@H](N=[N+]=[N-])[C@@H](CO)O2)c(=O)[nH]c1=O [ZIDOVUDINE]
IC50 [1]: 0.01 µM

CSc1c(C(N)=O)c2c(O)nc(N)nc2n1COC(CO)CO
IC50 [1]: > 200 µM
